{"source": "ChEMBL document CHEMBL3808357", "about": "“Discovery of N-(3-((1-Isonicotinoylpiperidin-4-yl)oxy)-4-methylphenyl)-3-(trifluoromethyl)benzamide (CHMFL-KIT-110) as a Selective, Potent, and Orally Available Type II c-KIT Kinase Inhibitor for Gastrointestinal Stromal Tumors (GISTs)” (J Med Chem, 2016)", "key": {"[1]": {"target": "Mast/stem cell growth factor receptor Kit (Homo sapiens) (UniProt P10721)", "sequence (P10721 whole entry, the tested form may be a part)": "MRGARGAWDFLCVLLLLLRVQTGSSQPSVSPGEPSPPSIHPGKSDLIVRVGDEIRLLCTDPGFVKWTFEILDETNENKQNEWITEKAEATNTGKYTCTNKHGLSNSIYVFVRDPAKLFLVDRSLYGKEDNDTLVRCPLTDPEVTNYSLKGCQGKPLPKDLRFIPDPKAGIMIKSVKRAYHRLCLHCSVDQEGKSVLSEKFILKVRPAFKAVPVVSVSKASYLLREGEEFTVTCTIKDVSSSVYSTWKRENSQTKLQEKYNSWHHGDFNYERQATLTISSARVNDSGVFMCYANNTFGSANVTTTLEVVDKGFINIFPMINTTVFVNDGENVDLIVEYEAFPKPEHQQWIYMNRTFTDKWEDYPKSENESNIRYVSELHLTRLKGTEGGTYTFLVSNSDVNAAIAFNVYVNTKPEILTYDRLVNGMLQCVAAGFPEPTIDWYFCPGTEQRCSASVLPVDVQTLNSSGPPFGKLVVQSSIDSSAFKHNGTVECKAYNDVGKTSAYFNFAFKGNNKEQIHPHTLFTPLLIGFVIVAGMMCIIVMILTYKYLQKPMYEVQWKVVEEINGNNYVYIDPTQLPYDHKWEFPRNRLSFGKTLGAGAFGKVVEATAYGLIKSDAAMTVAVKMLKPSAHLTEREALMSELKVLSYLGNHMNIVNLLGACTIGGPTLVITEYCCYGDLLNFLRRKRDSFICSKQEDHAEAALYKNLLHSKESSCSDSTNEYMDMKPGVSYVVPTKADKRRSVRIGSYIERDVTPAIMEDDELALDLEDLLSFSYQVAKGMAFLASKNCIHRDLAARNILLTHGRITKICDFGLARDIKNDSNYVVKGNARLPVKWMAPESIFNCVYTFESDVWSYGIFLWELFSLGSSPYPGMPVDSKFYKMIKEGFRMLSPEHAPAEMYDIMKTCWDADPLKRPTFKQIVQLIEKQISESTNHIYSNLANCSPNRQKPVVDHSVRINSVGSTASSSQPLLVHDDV", "experiment": "Inhibition of cKIT in human GISTT1 cells assessed as suppression of AKT phosphorylation at S473 up to 10 uM after 2 hrs by Western blot analysis", "assay_type": "cell-based"}, "[2]": {"target": "Mast/stem cell growth factor receptor Kit (Homo sapiens) (UniProt P10721)", "experiment": "Inhibition of cKIT in human GISTT1 cells assessed as suppression of S6K phosphorylation at T389 up to 10 uM after 2 hrs by Western blot analysis", "assay_type": "cell-based"}, "[3]": {"target": "Mast/stem cell growth factor receptor Kit (Homo sapiens) (UniProt P10721)", "experiment": "Inhibition of cKIT in human GIST48B cells assessed as suppression of S6K phosphorylation at T389 up to 10 uM after 2 hrs by Western blot analysis", "assay_type": "cell-based"}, "[4]": {"target": "Mast/stem cell growth factor receptor Kit (Homo sapiens) (UniProt P10721)", "experiment": "Inhibition of cKIT in human GIST48B cells assessed as suppression of STAT5 phosphorylation at Y694 up to 10 uM after 2 hrs by Western blot analysis", "assay_type": "cell-based"}, "[5]": {"target": "Platelet-derived growth factor receptor alpha (Homo sapiens) (UniProt P16234)", "sequence (P16234 whole entry)": "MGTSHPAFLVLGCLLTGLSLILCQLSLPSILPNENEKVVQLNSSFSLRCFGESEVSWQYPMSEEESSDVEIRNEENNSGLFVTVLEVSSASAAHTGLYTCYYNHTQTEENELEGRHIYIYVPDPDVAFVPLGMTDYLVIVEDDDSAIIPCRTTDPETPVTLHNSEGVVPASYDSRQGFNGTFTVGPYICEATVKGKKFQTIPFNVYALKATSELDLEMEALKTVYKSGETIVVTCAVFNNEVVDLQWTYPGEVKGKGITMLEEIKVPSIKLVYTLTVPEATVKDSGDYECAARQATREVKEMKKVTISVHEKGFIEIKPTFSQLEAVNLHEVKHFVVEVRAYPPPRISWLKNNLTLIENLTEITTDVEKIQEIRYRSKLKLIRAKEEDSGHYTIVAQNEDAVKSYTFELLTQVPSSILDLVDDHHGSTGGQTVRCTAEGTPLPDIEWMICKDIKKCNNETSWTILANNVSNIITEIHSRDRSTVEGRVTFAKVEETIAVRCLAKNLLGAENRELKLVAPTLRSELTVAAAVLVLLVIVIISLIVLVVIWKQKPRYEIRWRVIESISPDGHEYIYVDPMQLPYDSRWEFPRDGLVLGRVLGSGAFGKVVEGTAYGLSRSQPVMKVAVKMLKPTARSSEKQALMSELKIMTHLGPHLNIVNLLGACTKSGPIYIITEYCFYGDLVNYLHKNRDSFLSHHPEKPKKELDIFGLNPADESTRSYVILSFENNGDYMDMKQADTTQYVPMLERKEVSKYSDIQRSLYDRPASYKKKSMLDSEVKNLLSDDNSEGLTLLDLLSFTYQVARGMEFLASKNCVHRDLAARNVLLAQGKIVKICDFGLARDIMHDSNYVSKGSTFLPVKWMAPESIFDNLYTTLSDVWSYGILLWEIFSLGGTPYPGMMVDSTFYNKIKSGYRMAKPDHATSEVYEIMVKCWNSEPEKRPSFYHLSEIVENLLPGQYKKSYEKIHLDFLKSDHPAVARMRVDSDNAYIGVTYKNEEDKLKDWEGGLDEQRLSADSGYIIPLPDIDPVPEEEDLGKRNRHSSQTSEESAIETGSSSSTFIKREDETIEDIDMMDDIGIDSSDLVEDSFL", "experiment": "Inhibition of PDGFRalpha phosphorylation at Y849 in human GIST882 cells up to 10 uM after 2 hrs by Western blot analysis", "assay_type": "cell-based", "how_it_was_run": "(§1)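 Cells were washed in cold PBS, lysed in RIPA and immunoblotted for phospho and total proteins, including pPDGFRα Y849/PDGFRβ Y857 and β-actin.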"}, "GISTT1 [6]": {"test_system": "GISTT1", "experiment": "Induction of apoptosis in human GISTT1 cells assessed as caspase 3 cleavage up to 3 uM after 48 hrs by Western blot analysis", "assay_type": "functional, cell-based"}, "GISTT1 [7]": {"test_system": "GISTT1", "experiment": "Induction of apoptosis in human GISTT1 cells assessed as PARP cleavage up to 3 uM after 48 hrs by Western blot analysis", "assay_type": "functional, cell-based"}, "[8]": {"experiment": "Cell cycle arrest in human GIST882 cells at 0.3 to 3 uM after 48 hrs by propidium iodide/RNase staining based flow cytometric analysis", "assay_type": "functional", "how_it_was_run": "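Cells were then fixed in 70% cold ethanol at −20 °C overnight, stained with PI/RNase buffer and analysed by flow cytometry.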"}, "[9]": {"experiment": "MRT(0 to t) in Sprague-Dawley rat plasma at 10 mg/kg, po", "assay_type": "ADME, organism-based", "how_it_was_run": "(§2)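 Male Sprague–Dawley rats, 8 weeks old, six in total, fasted overnight; compound dissolved in 5% DMSO/40% PEG400/55% saline (1 mg/mL dosing solution), given iv or orally. About 0.2 mL jugular blood taken with heparin at 1 min–8 h (iv) or 5 min–24 h (oral); plasma separated at 2–8 °C and stored at −80 °C before analysis.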"}, "[10]": {"experiment": "Half life in Sprague-Dawley rat plasma at 1 mg/kg, iv", "assay_type": "ADME, organism-based", "how_it_was_run": "(§3)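 Male Sprague-Dawley rats, 8 weeks old, fasted overnight, dosed iv or orally. Formulation was 5% DMSO/40% PEG400/55% saline at 1 mg/mL. Blood (~0.2 mL) was drawn from the jugular vein into heparin. Sampling: iv at 1 min to 8 h; oral at 5 min to 24 h. Plasma was separated by centrifugation at 2−8 °C and stored at −80 °C.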"}, "[11]": {"experiment": "Tmax in Sprague-Dawley rat plasma at 1 mg/kg, iv", "assay_type": "ADME, organism-based", "how_it_was_run": "as §2"}, "[12]": {"experiment": "Tmax in Sprague-Dawley rat plasma at 10 mg/kg, po", "assay_type": "ADME, organism-based", "how_it_was_run": "as §2"}, "Rattus norvegicus": {"test_system": "Rattus norvegicus", "experiment": "Apparent volume of distribution in Sprague-Dawley rat plasma at 10 mg/kg, po", "assay_type": "ADME, organism-based", "details": "in vivo", "how_it_was_run": "as §3"}, "[13]": {"experiment": "Apparent clearance in Sprague-Dawley rat plasma at 1 mg/kg, iv", "assay_type": "ADME, organism-based", "details": "read-out: CL(app) (converted)", "how_it_was_run": "as §3"}, "[14]": {"experiment": "Antitumor activity against human GISTT1 cells xenografted in nu/nu mouse assessed as tumor growth inhibition at 50 mg/kg/day administered through oral gavage after 21 days", "assay_type": "functional", "details": "504 h, read-out: TGI", "how_it_was_run": "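Female nu/nu mice, 6 weeks old, received 5 × 10⁶ GIST-T1 cells in PBS/Matrigel (1:1) subcutaneously in the right flank. At 100−200 mm³, six mice per group were dosed daily by oral gavage at 25, 50 or 100 mg/kg/d in 0.5% methylcellulose/0.4% Tween80, or vehicle. Tumor volume was taken as (W²×L)/2, with body weight and tumor measured daily. Tumors were stained for Ki67 (IHC, 1:50 antibody) and by TUNEL.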"}, "[15]": {"target": "T1, Platelet-derived growth factor receptor beta (Homo sapiens, UniProt P09619)", "T1 sequence (P09619 whole entry)": "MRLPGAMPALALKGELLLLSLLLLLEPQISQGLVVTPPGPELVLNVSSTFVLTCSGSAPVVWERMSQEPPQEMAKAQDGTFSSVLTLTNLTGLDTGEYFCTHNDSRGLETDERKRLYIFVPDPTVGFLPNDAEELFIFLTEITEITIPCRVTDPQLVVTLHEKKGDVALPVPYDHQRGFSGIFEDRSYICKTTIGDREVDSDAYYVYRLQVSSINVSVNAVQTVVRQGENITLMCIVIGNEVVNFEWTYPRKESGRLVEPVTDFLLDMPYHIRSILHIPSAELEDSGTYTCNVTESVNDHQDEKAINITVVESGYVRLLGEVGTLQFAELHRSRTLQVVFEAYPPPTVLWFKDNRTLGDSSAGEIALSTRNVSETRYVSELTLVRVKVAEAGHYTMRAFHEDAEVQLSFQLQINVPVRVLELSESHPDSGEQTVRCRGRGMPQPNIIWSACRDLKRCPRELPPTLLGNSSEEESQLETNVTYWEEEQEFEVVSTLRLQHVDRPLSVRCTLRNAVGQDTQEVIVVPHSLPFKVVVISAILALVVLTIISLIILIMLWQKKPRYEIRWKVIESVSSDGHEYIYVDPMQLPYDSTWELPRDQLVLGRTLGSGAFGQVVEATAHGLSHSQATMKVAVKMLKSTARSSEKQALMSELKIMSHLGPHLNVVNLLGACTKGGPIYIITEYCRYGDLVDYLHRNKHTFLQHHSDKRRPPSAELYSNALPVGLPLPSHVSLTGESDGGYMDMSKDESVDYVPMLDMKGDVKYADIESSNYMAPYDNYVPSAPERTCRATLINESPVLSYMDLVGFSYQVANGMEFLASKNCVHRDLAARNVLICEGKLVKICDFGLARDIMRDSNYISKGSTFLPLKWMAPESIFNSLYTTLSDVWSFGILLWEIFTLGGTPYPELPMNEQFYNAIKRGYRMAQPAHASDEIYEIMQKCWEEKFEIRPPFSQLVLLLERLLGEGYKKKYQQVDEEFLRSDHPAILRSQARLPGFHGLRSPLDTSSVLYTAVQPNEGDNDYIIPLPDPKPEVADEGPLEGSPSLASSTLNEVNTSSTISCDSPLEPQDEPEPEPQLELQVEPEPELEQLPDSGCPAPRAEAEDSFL", "experiment": "Inhibition of PDGFRbeta phosphorylation at Y857 in human GIST882 cells up to 10 uM after 2 hrs by Western blot analysis", "assay_type": "cell-based", "how_it_was_run": "as §1"}, "[16]": {"target": "T1, Platelet-derived growth factor receptor beta", "experiment": "Inhibition of PDGFRbeta phosphorylation at Y857 in human GIST48B cells up to 10 uM after 2 hrs by Western blot analysis", "assay_type": "cell-based", "how_it_was_run": "as §1"}, "[17]": {"target": "Epithelial discoidin domain-containing receptor 1 (Homo sapiens, UniProt Q08345)", "sequence (Q08345 whole entry, the tested form may be a part)": "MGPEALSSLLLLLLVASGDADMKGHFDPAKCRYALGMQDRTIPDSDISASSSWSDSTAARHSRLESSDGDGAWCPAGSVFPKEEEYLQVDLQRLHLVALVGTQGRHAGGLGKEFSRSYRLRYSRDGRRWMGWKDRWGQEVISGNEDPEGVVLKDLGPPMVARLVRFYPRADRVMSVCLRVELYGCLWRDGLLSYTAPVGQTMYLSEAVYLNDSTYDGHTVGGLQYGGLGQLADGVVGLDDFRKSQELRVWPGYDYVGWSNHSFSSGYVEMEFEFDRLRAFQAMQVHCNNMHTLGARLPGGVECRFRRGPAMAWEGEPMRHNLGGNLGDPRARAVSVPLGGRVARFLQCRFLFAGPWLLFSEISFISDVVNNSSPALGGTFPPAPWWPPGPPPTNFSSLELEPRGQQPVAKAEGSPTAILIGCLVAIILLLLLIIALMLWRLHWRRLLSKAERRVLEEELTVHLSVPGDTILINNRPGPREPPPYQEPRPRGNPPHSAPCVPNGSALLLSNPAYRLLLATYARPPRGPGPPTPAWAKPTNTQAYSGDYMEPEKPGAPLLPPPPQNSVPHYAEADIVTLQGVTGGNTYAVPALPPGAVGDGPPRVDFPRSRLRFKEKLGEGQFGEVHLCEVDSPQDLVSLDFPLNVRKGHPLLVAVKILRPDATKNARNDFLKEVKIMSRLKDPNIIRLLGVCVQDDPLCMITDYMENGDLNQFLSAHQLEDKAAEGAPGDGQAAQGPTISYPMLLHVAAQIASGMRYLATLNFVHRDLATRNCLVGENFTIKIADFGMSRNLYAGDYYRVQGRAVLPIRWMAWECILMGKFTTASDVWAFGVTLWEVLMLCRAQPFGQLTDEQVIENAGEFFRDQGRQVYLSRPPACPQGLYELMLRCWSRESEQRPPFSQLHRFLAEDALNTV", "experiment": "Inhibition of GST-tagged human DDR1 expressed in baculovirus after 1 hr by Z-lyte assay"}, "[18]": {"experiment": "Antiproliferative activity against mouse BAF3 cells", "assay_type": "cell-based"}, "[19]": {"test_system": "Mast/stem cell growth factor receptor Kit (Homo sapiens), P10721 [V559D,V654A]", "sequence (P10721 whole entry V559D/V654A, the tested form may be a part)": "as the sequence (P10721 whole entry, the tested form may be a part) above, with V559D, V654A counted along it", "experiment": "Inhibition of Tel-fused cKIT V559D/V654A double mutant (unknown origin) transfected in mouse BAF3 cells assessed as decrease in cell proliferation after 72 hrs by celltiter-glo/CCK8 assay", "assay_type": "cell-based", "how_it_was_run": "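Stable BaF3 lines made by retroviral transduction with mutagenized TEL-KIT MSCV vectors, puromycin selection 48 h, then gradual IL-3 withdrawal until IL-3-independent; grown in RPMI 1640 with 10% FBS. Cells at 1 to 3 × 10⁴ cells/mL exposed to a concentration series for 72 h; viability read by CellTiter-Glo luminescence or CCK-8 absorbance (450/655 nm); GI50 from triplicate testing.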"}, "[20]": {"target": "Mast/stem cell growth factor receptor Kit (Homo sapiens) (UniProt P10721)", "experiment": "Inhibition of Tel-fused cKIT L567P mutant (unknown origin) transfected in mouse BAF3 cells assessed as decrease in cell proliferation after 72 hrs by celltiter-glo/CCK8 assay", "assay_type": "cell-based"}, "[21]": {"experiment": "Antiproliferative activity against human GIST48B cells assessed as reduction in cell viability after 72 hrs by celltiter-glo/CCK8 assay", "assay_type": "functional", "how_it_was_run": "(§4)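 Cells were seeded at 1 to 3 × 10⁴ cells/mL with serial compound concentrations and incubated 72 h at 37 °C, 5% CO₂. Viability was read by CellTiter-Glo luminescence or CCK-8 absorbance (450/655 nm). GI50 values are from triplicate testing. GIST-T1 and CHO were grown in DMEM/10% FBS; GIST-882, GIST-48B and MV4-11 in IMDM/10% FBS; other lines in RPMI 1640/10% FBS.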"}, "[22]": {"experiment": "Antiproliferative activity against human BCR-ABL dependent MEG01 cells assessed as reduction in cell viability after 72 hrs by celltiter-glo/CCK8 assay", "assay_type": "functional", "details": "MEG-01, 72 h"}, "[23]": {"experiment": "Antiproliferative activity against BCR-ABL dependent human KU812 cells assessed as reduction in cell viability after 72 hrs by celltiter-glo/CCK8 assay", "assay_type": "functional", "details": "KU812, 72 h", "how_it_was_run": "as §4"}, "[24]": {"experiment": "Antiproliferative activity against FLT3-ITD dependent human MOLM14 cells assessed as reduction in cell viability after 72 hrs by celltiter-glo/CCK8 assay", "assay_type": "functional", "details": "MOLM-14, 72 h", "how_it_was_run": "as §4"}, "[25]": {"experiment": "Antiproliferative activity against human Rec1 cells assessed as reduction in cell viability after 72 hrs by celltiter-glo/CCK8 assay", "assay_type": "functional", "details": "Rec1, 72 h", "how_it_was_run": "as §4"}, "[26]": {"target": "Mast/stem cell growth factor receptor Kit (Homo sapiens) (UniProt P10721)", "experiment": "Inhibition of cKIT autophosphorylation at Y719 in human GIST882 cells up to 10 uM after 2 hrs by Western blot analysis", "assay_type": "cell-based"}}, "note": "The source made the active and inactive calls. The rule behind the calls is not given here.", "data": [{"smiles": "Cc1ccc(NC(=O)c2cccc(C(F)(F)F)c2)cc1OC1CCN(C(=O)c2ccncc2)CC1", "values": [{"measurement": "inhibition", "setting": "[1]", "value": "Active"}, {"measurement": "inhibition", "setting": "[2]", "value": "Active"}, {"measurement": "inhibition", "setting": "[3]", "value": "inactive"}, {"measurement": "inhibition", "setting": "[4]", "value": "Active"}, {"measurement": "inhibition", "setting": "[5]", "value": "Active"}, {"measurement": "Activity", "setting": "GISTT1 [6]", "value": "Active"}, {"measurement": "Activity", "setting": "GISTT1 [7]", "value": "Active"}, {"measurement": "Activity", "setting": "[8]", "value": "Active"}, {"measurement": "MRT last", "setting": "[9]", "value": 288, "unit": "min"}, {"measurement": "half-life", "setting": "[10]", "value": 27.1, "unit": "min"}, {"measurement": "Tmax", "setting": "[11]", "value": 1.02, "unit": "min"}, {"measurement": "Tmax", "setting": "[12]", "value": 30, "unit": "min"}, {"measurement": "Vz", "setting": "Rattus norvegicus", "value": 76.407, "unit": "L/kg"}, {"measurement": "clearance", "setting": "[13]", "value": 83.1, "unit": "mL/min/kg"}, {"measurement": "inhibition in vivo at 50 mg/kg/day", "setting": "[14]", "value": 35, "unit": "%"}, {"measurement": "inhibition", "setting": "[15]", "value": "Active"}, {"measurement": "inhibition", "setting": "[16]", "value": "Active"}, {"measurement": "IC50", "setting": "[17]", "value": 0.126, "unit": "µM"}, {"measurement": "GI50", "setting": "[18]", "value": "> 10", "unit": "µM"}, {"measurement": "GI50", "setting": "[19]", "value": 1.05, "unit": "µM"}, {"measurement": "GI50", "setting": "[20]", "value": 0.15, "unit": "µM"}, {"measurement": "GI50", "setting": "[21]", "value": "> 10", "unit": "µM"}, {"measurement": "GI50", "setting": "[22]", "value": 7.43, "unit": "µM"}, {"measurement": "GI50", "setting": "[23]", "value": 6.71, "unit": "µM"}, {"measurement": "GI50", "setting": "[24]", "value": "> 10", "unit": "µM"}, {"measurement": "GI50", "setting": "[25]", "value": "> 10", "unit": "µM"}, {"measurement": "inhibition", "setting": "[26]", "value": "Active"}]}]}
